The record followed here is ChEMBL document CHEMBL1150572, “Isolation and structures of haterumadioxins A and B, cytotoxic endoperoxides from the Okinawan sponge Plakortis lita” (J Nat Prod, 2001).

The subject of one experiment is HCC 2998. The experiment is described as follows: Growth inhibition of human HCC2998 cells. The format is functional.
Another experiment relates to LOX IMVI. The experiment in a line: Growth inhibition of human LOXIMVI cells. The format is functional.
Experiment [1] can be described thus: Growth inhibition of human RXF631L cells. The format is functional. The conditions noted are these: RXF 631.
The next experiment relates to St-4. The experiment is described as follows: Growth inhibition of human St-4 cells. Type of experiment: functional.
A further experiment relates to MKN-74. The experiment is described as follows: Growth inhibition of human MKN74 cells. The format is functional.
Experiment [2] is described as follows: Growth inhibition of human HBC5 cells. The format is functional.
In another experiment the test system is SNB-78. The experiment is described as follows: Growth inhibition of human SNB78 cells. The format is functional.
In the next experiment the test system is OVCAR-5. The experiment in a line: Growth inhibition of human OVCAR5 cells. Type of experiment: functional.
Another experiment relates to NCI-H23. The experiment in a line: Growth inhibition of human NCI-H23 cells. Type of experiment: functional.
The test system of the next experiment is OVCAR-4. The experiment in a line: Growth inhibition of human OVCAR4 cells. Type of experiment: functional.
The test system of another experiment is NCI-H460. The experiment in a line: Growth inhibition of human NCI-H460 cells. Type of experiment: functional.
In a further experiment the test system is MCF7. The experiment in a line: Growth inhibition of human MCF7 cells. Type of experiment: functional.
For a further experiment, the system named is OVCAR-3. The experiment is described as follows: Growth inhibition of human OVCAR-3 cells. Type of experiment: functional.
Experiment [3] in a line: Growth inhibition of human MKN1 cells. Type of experiment: functional. The conditions noted are these: MKN-1.
Another experiment relates to DMS-114. The experiment in a line: Growth inhibition of human DMS114 cells. Type of experiment: functional.
Another experiment has as its system DU-145. The experiment is described as follows: Growth inhibition of human DU145 cells. The format is functional.
The next experiment concerns MKN-7. The experiment in a line: Growth inhibition of human MKN7 cells. The format is functional.
The test system of a further experiment is MKN-45. The experiment is described as follows: Growth inhibition of human MKN45 cells. Type of experiment: functional.
In the next experiment the test system is MKN-28. The experiment is described as follows: Growth inhibition of human MKN28 cells. Type of experiment: functional.
A further experiment has as its system HCT-15. The experiment is described as follows: Growth inhibition of human HCT15 cells. The format is functional.
The test system of another experiment is SNB-75. The experiment is described as follows: Growth inhibition of human SNB75 cells. Type of experiment: functional.
Another experiment concerns PC-3. The experiment is described as follows: Growth inhibition of human PC3 cells. Type of experiment: functional.
The next experiment relates to A549. The experiment is described as follows: Growth inhibition of human A549 cells. The format is functional.
Experiment [4] is described as follows: Growth inhibition of human BSY1 cells. Type of experiment: functional. The conditions noted are these: BSY-1.
A further experiment relates to ACHN. The experiment in a line: Growth inhibition of human ACHN cells. Type of experiment: functional.
The subject of the next experiment is HT-29. The experiment in a line: Growth inhibition of human HT-29 cells. Type of experiment: functional.
The subject of another experiment is SK-OV-3. The experiment in a line: Growth inhibition of human SKOV3 cells. The format is functional.
The next experiment deals with HCT-116. The experiment is described as follows: Growth inhibition of human HCT116 cells. Type of experiment: functional.
In the next experiment the test system is P388. The experiment is described as follows: Cytotoxicity against mouse P388 cells. Type of experiment: functional, cell-based. In a few lines: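 Murine P388 leukemia cells, 2 × 10^4 cells/mL, in RPMI-1640 with 10% FBS, 10 µM 2-hydroxyethyl disulfide and kanamycin (100 µg/mL). Samples were added in MeOH. Cells were incubated 4 days at 37 °C in humidified 5% CO2, then counted by MTT. IC50 (50% inhibition of cell growth) was read from the growth curve.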

The nature of experiment [5]: Growth inhibition of human HBC4 cells. The format is functional.
For a further experiment, the system named is MDA-MB-231. The experiment is described as follows: Growth inhibition of human MDA-MB-231 cells. The format is functional.
In the next experiment the test system is SF-539. The experiment is described as follows: Growth inhibition of human SF539 cells. The format is functional.
The test system of the next experiment is U-251. The experiment in a line: Growth inhibition of human U251 cells. The format is functional.
A further experiment has as its system KM12. The experiment is described as follows: Growth inhibition of human KM12 cells. Type of experiment: functional.
The next experiment concerns NCI-H522. The experiment in a line: Growth inhibition of human NCI-H522 cells. Type of experiment: functional.
The subject of a further experiment is DMS-273. The experiment in a line: Growth inhibition of human DMS273 cells. Type of experiment: functional.
The next experiment deals with OVCAR-8. The experiment is described as follows: Growth inhibition of human OVCAR8 cells. Type of experiment: functional.
The test system of the next experiment is NCI-H226. The experiment is described as follows: Growth inhibition of human NCI-H226 cells. Type of experiment: functional.
For another experiment, the system named is SF-295. The experiment is described as follows: Growth inhibition of human SF295 cells. Type of experiment: functional.
The test system of the next experiment is SF-268. The experiment is described as follows: Growth inhibition of human SF268 cells. The format is functional.

Converted amounts (≈) assume the structure as drawn.

As to `CC/C=C/[C@H](CC)C[C@]1(CC)C=C(CC)[C@H](CC(=O)O)OO1` [HATERUMADIOXIN A], the GI50 with HCC 2998 was 1910 nM; in the experiment on LOX IMVI, 100 nM; in experiment [1], 1700 nM; in the experiment with St-4, 2090 nM; in the experiment on MKN-74, 2190 nM; in experiment [2], 1320 nM. The GI50 with SNB-78 is 1860 nM; in the experiment on OVCAR-5, 1820 nM; in the experiment with NCI-H23, 5500 nM; in the experiment with OVCAR-4 it was 676 nM; in the experiment with NCI-H460 it was 1820 nM; in the experiment on MCF7 it was 1740 nM. The GI50 is 1550 nM in the experiment on OVCAR-3; 832 nM in [3]; 1480 nM in the experiment on DMS-114; 1700 nM with DU-145; 1910 nM in the experiment on MKN-7; 2040 nM with MKN-45. The concentration for 50% growth inhibition (GI50) is 2240 nM in the experiment on MKN-28; 1700 nM in the experiment on HCT-15; 1660 nM in the experiment with SNB-75; 1910 nM in the experiment on PC-3; 1950 nM in the experiment with A549; 1780 nM in experiment [4]. Moreover, the concentration for 50% growth inhibition (GI50) in the experiment with ACHN is 1170 nM; in the experiment on HT-29 it was 1950 nM; in the experiment with SK-OV-3 it was 2000 nM; in the experiment with HCT-116, 1550 nM; in experiment [5], 1170 nM; in the experiment with MDA-MB-231, 1860 nM. The GI50 in the experiment on SF-539 was 1820 nM; in the experiment on U-251, 1780 nM; with KM12, 1820 nM; in the experiment with NCI-H522, 1860 nM; with DMS-273, 1410 nM; with OVCAR-8 it was 2140 nM. The 50% growth inhibitory concentration (GI50) with NCI-H226 was 1780 nM; in the experiment with SF-295 it was 1780 nM; in the experiment with SF-268 it was 1820 nM. This compound also yielded a 50% inhibitory concentration (IC50) with P388 of 11 ng/mL (≈ 0.0354 µM).

In the experiment with P388, `CCCC[C@H](CC)C[C@]1(CC)C=C(CC)[C@H](CC(=O)O)OO1` [HATERUMADIOXIN B] returned an IC50 of 5.5 ng/mL (≈ 0.0176 µM).
